# Assay results as given in ChEMBL document CHEMBL3352760, “Nanomolar-Potency Small Molecule Inhibitor of STAT5 Protein” (ACS Med Chem Lett, 2014).
# The source made the active and inactive calls. The rule behind the calls is not given here.
# Columns and labels:
# [1] = biological target: T1, Signal transducer and activator of transcription 5B (Homo sapiens, UniProt P51692); test: Inhibition of STAT5B SH2 domain (unknown origin)-5-FAM-GpYLVLDKW interaction compound treated for 15 mins by fluorescent polarization assay
# T1 sequence (P51692 whole entry): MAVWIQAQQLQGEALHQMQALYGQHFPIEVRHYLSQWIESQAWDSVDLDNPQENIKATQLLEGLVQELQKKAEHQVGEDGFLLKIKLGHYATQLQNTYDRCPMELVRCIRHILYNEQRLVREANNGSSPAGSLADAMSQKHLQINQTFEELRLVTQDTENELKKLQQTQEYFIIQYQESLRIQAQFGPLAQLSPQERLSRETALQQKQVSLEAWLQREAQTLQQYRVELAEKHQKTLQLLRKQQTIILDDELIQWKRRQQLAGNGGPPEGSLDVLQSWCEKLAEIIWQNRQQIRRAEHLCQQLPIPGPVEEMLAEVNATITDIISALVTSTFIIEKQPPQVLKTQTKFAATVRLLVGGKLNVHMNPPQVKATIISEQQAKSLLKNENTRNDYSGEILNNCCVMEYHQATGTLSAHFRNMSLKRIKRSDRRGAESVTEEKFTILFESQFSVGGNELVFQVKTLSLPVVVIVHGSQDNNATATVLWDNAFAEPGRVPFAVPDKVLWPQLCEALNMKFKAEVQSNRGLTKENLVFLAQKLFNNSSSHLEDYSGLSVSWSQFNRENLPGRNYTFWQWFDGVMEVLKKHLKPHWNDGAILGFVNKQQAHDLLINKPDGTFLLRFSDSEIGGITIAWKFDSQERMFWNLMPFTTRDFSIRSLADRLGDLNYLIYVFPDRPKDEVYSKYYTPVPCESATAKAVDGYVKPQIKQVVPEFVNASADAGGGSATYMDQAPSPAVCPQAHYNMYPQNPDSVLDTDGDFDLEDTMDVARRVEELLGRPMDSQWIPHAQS
# Procedure, shortened: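 Fluorescence polarization used STAT5B SH2 domain bound to the fluorescein-labelled phosphopeptide 5-FAM-GpYLVDKW, with inhibitor tested up to 100 μM. Polarization was read every 15 min over 1 h to confirm the probe stayed bound and to pick the time of maximal change. Ki values were derived from the data.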
# K562 [2] = test: Cytotoxicity against human K562 cells assessed as reduction in cell viability after 72 hrs by CellTiter-Blue assay; type: functional, cell-based; conditions: K562, 72 h
# Procedure, shortened: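 K562 (Bcr-Abl) and MV-4;11 (FLT3-ITD) leukemia cells were exposed to inhibitor over 0.78–50 μM for 72 h. Viability was read by CellTiter-Blue and IC50 taken from the dose series.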
# MDA-MB-231 [3] = test: Effect on total STAT3 level in human MDA-MB-231 cells at 15 uM after 5 hrs by Western blotting; type: functional, cell-based
# Procedure, shortened: (§1)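 MDA-MB-231 breast cancer cells carry high pSTAT3 and negligible pSTAT5. They were treated up to 20 μM and immunoblotted for pSTAT3, total STAT3 and total STAT5.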
# [4] = biological target: Receptor-type tyrosine-protein kinase FLT3 (Homo sapiens) (UniProt P36888); test: Inhibition of FLT3 (unknown origin)
# Chain of Receptor-type tyrosine-protein kinase FLT3 (Homo sapiens) (P36888 whole entry): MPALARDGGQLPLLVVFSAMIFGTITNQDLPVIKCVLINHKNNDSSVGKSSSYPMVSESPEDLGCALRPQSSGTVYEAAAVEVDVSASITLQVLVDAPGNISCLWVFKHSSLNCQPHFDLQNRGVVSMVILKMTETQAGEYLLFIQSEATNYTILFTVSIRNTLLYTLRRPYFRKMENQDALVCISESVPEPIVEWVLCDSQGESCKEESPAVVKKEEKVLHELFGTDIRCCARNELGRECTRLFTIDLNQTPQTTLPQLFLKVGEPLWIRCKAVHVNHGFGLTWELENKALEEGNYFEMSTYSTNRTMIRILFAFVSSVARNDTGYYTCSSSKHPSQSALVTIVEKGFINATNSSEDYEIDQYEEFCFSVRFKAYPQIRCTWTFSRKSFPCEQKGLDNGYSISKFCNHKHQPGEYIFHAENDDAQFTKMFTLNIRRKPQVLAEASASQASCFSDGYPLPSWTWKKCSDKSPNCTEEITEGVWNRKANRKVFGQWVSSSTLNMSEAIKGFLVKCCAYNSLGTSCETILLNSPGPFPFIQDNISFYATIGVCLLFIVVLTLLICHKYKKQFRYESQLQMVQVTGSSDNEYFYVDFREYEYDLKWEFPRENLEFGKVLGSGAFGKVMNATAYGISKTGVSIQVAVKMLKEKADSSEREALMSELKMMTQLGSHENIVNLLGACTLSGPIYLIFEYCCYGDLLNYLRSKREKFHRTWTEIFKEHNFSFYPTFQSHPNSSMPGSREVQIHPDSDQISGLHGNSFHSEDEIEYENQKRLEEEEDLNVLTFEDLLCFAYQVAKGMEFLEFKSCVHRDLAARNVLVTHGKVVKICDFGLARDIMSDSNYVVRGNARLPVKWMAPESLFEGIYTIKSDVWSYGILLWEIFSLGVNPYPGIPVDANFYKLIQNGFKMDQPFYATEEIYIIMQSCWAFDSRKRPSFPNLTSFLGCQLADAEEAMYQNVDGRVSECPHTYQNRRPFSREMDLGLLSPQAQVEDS
# [5] = Cytotoxicity against human CD34-positive umbilical cord cells assessed as reduction in cell viability at 10 uM after 72 hrs by CellTiter-Blue assay; type: cell-based
# Procedure, shortened: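 Healthy human CD34+ umbilical cord cells received a single 10 μM dose, with MV4;11 cells run alongside. Cell viability was then measured.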
# K562 [6] = test: Inhibition of STAT5 phosphorylation at Y694 residue in human K562 cells assessed as decreases in MCL-1 expression at 15 uM after 24 hrs by Western blotting; type: cell-based
# Procedure, shortened: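 K562 cells were exposed to 15 μM for 24 h. Lysates were immunoblotted for cleaved PARP-1, cleaved caspase-3 and MCL-1.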
# [7] = biological target: Signal transducer and activator of transcription 3 (Homo sapiens) (UniProt P40763); conditions: MDA-MB-231, 15 uM
# Chain of Signal transducer and activator of transcription 3 (Homo sapiens) (P40763 whole entry): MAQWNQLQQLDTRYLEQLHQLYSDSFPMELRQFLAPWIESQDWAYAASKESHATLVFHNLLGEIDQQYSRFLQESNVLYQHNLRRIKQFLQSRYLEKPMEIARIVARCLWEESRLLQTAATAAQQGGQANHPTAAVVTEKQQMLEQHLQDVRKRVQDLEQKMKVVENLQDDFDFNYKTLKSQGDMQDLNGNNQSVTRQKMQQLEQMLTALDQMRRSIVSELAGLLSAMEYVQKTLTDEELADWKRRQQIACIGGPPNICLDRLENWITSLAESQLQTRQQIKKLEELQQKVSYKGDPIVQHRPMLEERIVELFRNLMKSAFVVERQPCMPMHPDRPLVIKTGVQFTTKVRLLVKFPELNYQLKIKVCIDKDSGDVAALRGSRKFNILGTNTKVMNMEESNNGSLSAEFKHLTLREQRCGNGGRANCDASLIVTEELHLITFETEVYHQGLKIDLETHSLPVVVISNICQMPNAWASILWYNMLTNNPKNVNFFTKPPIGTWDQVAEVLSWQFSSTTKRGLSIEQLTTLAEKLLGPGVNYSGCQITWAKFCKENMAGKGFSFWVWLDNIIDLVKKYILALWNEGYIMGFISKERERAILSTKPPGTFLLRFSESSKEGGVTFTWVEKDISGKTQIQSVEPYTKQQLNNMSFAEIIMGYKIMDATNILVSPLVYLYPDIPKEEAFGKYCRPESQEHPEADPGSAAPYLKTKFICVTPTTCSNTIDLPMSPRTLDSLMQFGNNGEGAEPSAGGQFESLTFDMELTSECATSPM
# [8] = biological target: T1, Signal transducer and activator of transcription 5B; test: Binding affinity to full-length His-tagged STAT5B (unknown origin) by surface plasmon resonance assay
# [9] = biological target: Tyrosine-protein kinase ABL1 (Homo sapiens) (UniProt P00519); test: Inhibition of ABL (unknown origin)
# Chain of Tyrosine-protein kinase ABL1 (Homo sapiens) (P00519 whole entry): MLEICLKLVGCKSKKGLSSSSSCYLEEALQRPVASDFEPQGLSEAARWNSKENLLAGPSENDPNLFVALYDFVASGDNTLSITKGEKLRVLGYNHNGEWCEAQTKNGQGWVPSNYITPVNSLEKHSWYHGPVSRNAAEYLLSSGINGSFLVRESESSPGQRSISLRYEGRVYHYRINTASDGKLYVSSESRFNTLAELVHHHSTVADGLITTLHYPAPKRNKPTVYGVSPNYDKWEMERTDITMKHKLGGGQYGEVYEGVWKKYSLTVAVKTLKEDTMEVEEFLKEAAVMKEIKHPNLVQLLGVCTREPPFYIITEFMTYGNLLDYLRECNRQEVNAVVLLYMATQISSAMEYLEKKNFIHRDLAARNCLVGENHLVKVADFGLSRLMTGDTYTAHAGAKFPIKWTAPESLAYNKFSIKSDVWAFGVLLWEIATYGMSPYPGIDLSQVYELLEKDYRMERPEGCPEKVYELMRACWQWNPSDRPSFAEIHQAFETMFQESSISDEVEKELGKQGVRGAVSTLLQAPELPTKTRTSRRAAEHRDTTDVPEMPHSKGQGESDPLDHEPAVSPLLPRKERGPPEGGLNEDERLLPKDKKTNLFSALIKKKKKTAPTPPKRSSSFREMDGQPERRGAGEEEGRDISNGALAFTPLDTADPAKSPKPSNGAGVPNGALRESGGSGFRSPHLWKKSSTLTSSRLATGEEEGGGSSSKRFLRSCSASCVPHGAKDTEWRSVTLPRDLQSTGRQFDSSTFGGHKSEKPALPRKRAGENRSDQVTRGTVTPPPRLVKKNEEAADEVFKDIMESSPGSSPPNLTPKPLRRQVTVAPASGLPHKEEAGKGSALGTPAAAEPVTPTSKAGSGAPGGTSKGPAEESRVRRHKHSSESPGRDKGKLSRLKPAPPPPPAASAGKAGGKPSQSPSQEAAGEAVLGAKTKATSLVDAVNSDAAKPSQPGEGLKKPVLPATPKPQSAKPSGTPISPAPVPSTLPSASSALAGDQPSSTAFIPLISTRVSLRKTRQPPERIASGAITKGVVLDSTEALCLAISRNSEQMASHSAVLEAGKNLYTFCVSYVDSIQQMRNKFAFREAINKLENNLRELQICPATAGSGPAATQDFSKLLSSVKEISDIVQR
# MV4-11 = test: Cytotoxicity against human MV4-11 cells assessed as reduction in cell viability after 72 hrs by CellTiter-Blue assay; conditions: MV4-11, 72 h
# K562 [10] = test: Inhibition of STAT5 phosphorylation at Y694 residue in human K562 cells after 5 hrs by Western blotting; type: cell-based
# Procedure, shortened: (§2)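 K562 cells were treated for 5 h across a dose range, then harvested. Immunoblots probed phospho-STAT5 (Y694), total STAT5 and cleaved PARP-1.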
# K562 [11] = test: Effect on total STAT5 level in human K562 cells at 15 uM after 5 hrs by Western blotting; type: functional, cell-based; procedure, shortened: as §2
# K562 [12] = test: Inhibition of STAT5 phosphorylation at Y694 residue in human K562 cells assessed as decreases in MYC expression after 5 hrs by Western blotting; type: cell-based
# Procedure, shortened: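 K562 cells were dosed for 5 h at the same concentrations used for pSTAT5 inhibition. MYC protein was followed by immunoblot.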
# MDA-MB-231 [13] = test: Effect on total STAT5 level in human MDA-MB-231 cells at 15 uM after 5 hrs by Western blotting; type: functional, cell-based; procedure, shortened: as §1
# K562 [14] = test: Inhibition of STAT5 phosphorylation at Y694 residue in human K562 cells at 10 uM after 5 hrs by Western blotting; type: cell-based; procedure, shortened: as §2
# JAK2/JAK1 (Homo sapiens) = JAK2/JAK1 (Homo sapiens) (UniProt P23458+O60674); test: Inhibition of JAK1/2 (unknown origin); type: protein-complex assay
Compound,Ki [1] [µM],further results
Cc1ccc(CN(C(=O)CN(C)S(=O)(=O)c2c(F)c(F)c(F)c(F)c2F)c2ccc(C(=O)O)c(O)c2)cc1,> 60,–
Cc1ccc(CN(C(=O)CN(C)S(=O)(=O)c2c(C)cc(C)cc2C)c2ccc(C(=O)O)c(O)c2)cc1,> 60,–
CN(CC(=O)N(Cc1ccc2ccccc2c1)c1ccc(C(=O)O)c(O)c1)S(=O)(=O)c1c(F)c(F)c(F)c(F)c1F,12.4,IC50 (K562 [2]): 3 µM
Cc1cc(C)c(S(=O)(=O)N(C)CC(=O)N(Cc2ccc3ccccc3c2)c2ccc(C(=O)O)c(O)c2)c(C)c1,6.62,IC50 (K562 [2]): 3 µM
Cc1cc(C)c(S(=O)(=O)N(C)CC(=O)N(Cc2ccccc2)c2ccc(C(=O)O)c(O)c2)c(C)c1,> 60,–
CN(CC(=O)N(Cc1nccn1C)c1ccc(C(=O)O)c(O)c1)S(=O)(=O)c1c(F)c(F)c(F)c(F)c1F,> 60,–
Cc1cc(C)c(S(=O)(=O)N(C)CC(=O)N(Cc2cccs2)c2ccc(C(=O)O)c(O)c2)c(C)c1,> 60,–
Cc1cc(C)c(S(=O)(=O)N(C)CC(=O)N(Cc2c(F)c(F)c(F)c(F)c2F)c2ccc(C(=O)O)c(O)c2)c(C)c1,> 60,–
Cc1cc(C)c(S(=O)(=O)N(C)CC(=O)N(Cc2cc(C(C)(C)C)cc(C(C)(C)C)c2)c2ccc(C(=O)O)c(O)c2)c(C)c1,4.77,IC50 (K562 [2]): 3 µM
CN(CC(=O)N(CC1CCCO1)c1ccc(C(=O)O)c(O)c1)S(=O)(=O)c1c(F)c(F)c(F)c(F)c1F (stereo unspecified),> 60,–
Cc1cc(C)c(S(=O)(=O)N(C)CC(=O)N(Cc2ccc(C(C)(C)C)cc2)c2ccc(C(=O)O)c(O)c2)c(C)c1,> 60,–
CN(CC(=O)N(Cc1ccccc1)c1ccc(C(=O)O)c(O)c1)S(=O)(=O)c1c(F)c(F)c(F)c(F)c1F,> 60,–
Cc1cc(C)c(S(=O)(=O)N(C)CC(=O)N(CC2CC2)c2ccc(C(=O)O)c(O)c2)c(C)c1,> 60,–
Cc1cc(C)c(S(=O)(=O)N(C)CC(=O)N(Cc2nccn2C)c2ccc(C(=O)O)c(O)c2)c(C)c1,> 60,–
CN(CC(=O)N(CC12CCC(CC1)C2)c1ccc(C(=O)O)c(O)c1)S(=O)(=O)c1c(F)c(F)c(F)c(F)c1F,> 60,–
Cc1cc(C)c(S(=O)(=O)N(CC(=O)N(Cc2cc(C(C)(C)C)cc(C(C)(C)C)c2)c2ccc(C(=O)O)c(O)c2)Cc2ccc(Cl)cc2)c(C)c1,–,IC50 (K562 [2]): 3 µM
CC(C)(C)c1cc(CN(C(=O)CN(Cc2ccc(Cl)cc2)S(=O)(=O)c2c(F)c(F)c(F)c(F)c2F)c2ccc(C(=O)O)c(O)c2)cc(C(C)(C)C)c1,–,Activity (MDA-MB-231 [3]): inactive; inhibition [4]: inactive; Activity [5]: Non-toxic; IC50 (K562 [2]): 3 µM; inhibition (K562 [6]): Active; inhibition [7]: inactive; Kd [8]: 0.042 µM; inhibition [9]: inactive; IC50 (MV4-11): 3.5 µM; inhibition (K562 [10]): Dose-dependent effect; Activity (K562 [11]): inactive; inhibition (K562 [12]): Dose-dependent effect; Activity (MDA-MB-231 [13]): inactive; inhibition (K562 [14]): Active; inhibition (JAK2/JAK1 (Homo sapiens)): inactive
CN(CC(=O)N(Cc1cc(C(C)(C)C)cc(C(C)(C)C)c1)c1ccc(C(=O)O)c(O)c1)S(=O)(=O)c1c(F)c(F)c(F)c(F)c1F,11.5,IC50 (K562 [2]): 3 µM
CN(CC(=O)N(Cc1ccc(C(C)(C)C)cc1)c1ccc(C(=O)O)c(O)c1)S(=O)(=O)c1c(F)c(F)c(F)c(F)c1F,> 60,–
Cc1cc(C)c(S(=O)(=O)N(C)CC(=O)N(CC2CCCO2)c2ccc(C(=O)O)c(O)c2)c(C)c1 (stereo unspecified),> 60,–
CN(CC(=O)N(CC1CC1)c1ccc(C(=O)O)c(O)c1)S(=O)(=O)c1c(F)c(F)c(F)c(F)c1F,> 60,–
CN(CC(=O)N(Cc1c(F)c(F)c(F)c(F)c1F)c1ccc(C(=O)O)c(O)c1)S(=O)(=O)c1c(F)c(F)c(F)c(F)c1F,> 60,–
Cc1cc(C)c(S(=O)(=O)N(C)CC(=O)N(Cc2ccc(F)cc2)c2ccc(C(=O)O)c(O)c2)c(C)c1,> 60,–
Cc1cc(C)c(S(=O)(=O)N(CC(=O)N(Cc2ccc3ccccc3c2)c2ccc(C(=O)O)c(O)c2)Cc2ccc(Cl)cc2)c(C)c1,–,IC50 (K562 [2]): 3 µM
Cc1cc(C)c(S(=O)(=O)N(C)CC(=O)N(CC23CCC(CC2)C3)c2ccc(C(=O)O)c(O)c2)c(C)c1,> 60,–
O=C(O)c1ccc(N(Cc2ccc3ccccc3c2)C(=O)CN(Cc2ccc(Cl)cc2)S(=O)(=O)c2c(F)c(F)c(F)c(F)c2F)cc1O,–,IC50 (K562 [2]): 3 µM
CN(CC(=O)N(Cc1cccs1)c1ccc(C(=O)O)c(O)c1)S(=O)(=O)c1c(F)c(F)c(F)c(F)c1F,> 60,–
CN(CC(=O)N(Cc1ccc(F)cc1)c1ccc(C(=O)O)c(O)c1)S(=O)(=O)c1c(F)c(F)c(F)c(F)c1F,> 60,–
